Active and inactive are the calls of the source.
Assays:
Assay type in all cases: functional
Acinetobacter baumannii = assay: Antimicrobial activity against Acinetobacter baumannii assessed as inhibition of microbial growth after 24 hrs
Summary of the method: (§1)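 Broth microdilution against multidrug-resistant clinical ESKAPE isolates. Overnight cultures (TSB for Gram-positives, LB for Gram-negatives) diluted 1:1000 in fresh medium, compound in DMF (≤2.0% DMF) added at decreasing concentrations, 37°C.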

Enterococcus faecium = assay: Antimicrobial activity against Enterococcus faecium assessed as inhibition of microbial growth after 24 hrs; summary of the method: as §1
Klebsiella pneumoniae = assay: Antimicrobial activity against Klebsiella pneumoniae assessed as inhibition of microbial growth after 24 hrs; summary of the method: as §1
Pseudomonas aeruginosa = assay: Antimicrobial activity against Pseudomonas aeruginosa assessed as inhibition of microbial growth after 24 hrs; summary of the method: as §1
Enterobacter cloacae = assay: Antimicrobial activity against Enterobacter cloacae assessed as inhibition of microbial growth after 24 hrs; summary of the method: as §1
Staphylococcus aureus = assay: Antimicrobial activity against Staphylococcus aureus assessed as inhibition of microbial growth after 24 hrs; summary of the method: as §1

Measured: MIC

CCCCCCCN1C(=N)NC[C@@H]1CCCCN1C[C@H]([C@@H](C)CC)N(CCc2cccc(C)c2)C1=N
inactive: all assays above

CCC[C@@H]1CN(CCCC[C@H]2CNC(=N)N2CC2CCC(C)CC2)C(=N)N1CC(C)CC (stereo not given in full)
inactive: all assays above

CCC(C)CN1C(=N)N(CCCC[C@H]2CNC(=N)N2CC2CCC(C)CC2)C[C@@H]1[C@@H](C)CC (stereo not given in full)
inactive: all assays above

CCCCCCCN1C(=N)NC[C@@H]1CCCCN1C[C@@H](CCC)N(CCc2cccc(C)c2)C1=N
inactive: all assays above

Cc1cccc(CCN2CCN(CCCC[C@H]3CNC(=N)N3CC3CCCCC3)C2=N)c1
inactive: all assays above

N=C1NCCN1CCCC[C@H]1CNC(=N)N1CC1CCCCC1
inactive: all assays above

CCC[C@@H]1CN(CCCC[C@H]2CNC(=N)N2CC2CCC(C)CC2)C(=N)N1CCc1cccc(C)c1 (stereo not given in full)
inactive: all assays above

CCC(C)CN1CCN(CCCC[C@H]2CNC(=N)N2CC2CCCCC2)C1=N (stereo not given in full)
inactive: all assays above

CC[C@H](C)[C@H]1CN(CCCC[C@H]2CNC(=N)N2CC2CCC(C)CC2)C(=N)N1CCc1cccc(C)c1 (stereo not given in full)
inactive: all assays above

CCCCCCCN1C(=N)NC[C@@H]1CCCCN1C[C@@H](CCC)NC1=N
inactive: all assays above

CC[C@H](C)[C@H]1CN(CCCC[C@H]2CNC(=N)N2CC2CCCCC2)C(=N)N1
inactive: all assays above

CCCCCCCN1C(=N)NC[C@@H]1CCCCN1CCN(CCc2cccc(C)c2)C1=N
inactive: all assays above

CC1CCC(CN2C(=N)NC[C@@H]2CCCCN2CCNC2=N)CC1 (stereo not given in full)
inactive: all assays above

CCC[C@@H]1CN(CCCC[C@H]2CNC(=N)N2CC2CCC(C)CC2)C(=N)N1 (stereo not given in full)
inactive: all assays above

CC[C@H](C)[C@H]1CN(CCCC[C@H]2CNC(=N)N2CC2CCCCC2)C(=N)N1CCc1cccc(C)c1
inactive: all assays above

From ChEMBL document CHEMBL3421570, “Combinatorial Libraries As a Tool for the Discovery of Novel, Broad-Spectrum Antibacterial Agents Targeting the ESKAPE Pathogens” (J Med Chem, 2015)
